Source: ChEMBL document CHEMBL1134286, “Novel erythromycin derivatives with aryl groups tethered to the C-6 position are potent protein synthesis inhibitors and active against multidrug-resistant respiratory pathogens” (J Med Chem, 2001)
Converted amounts (≈) assume the structure as drawn.

Tests used:
Type in all cases: functional
Streptococcus pneumoniae [1] = experiment: Minimum inhibitory concentration against Streptococcus pneumoniae 5649 efflux
Summary of the method: (§1)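 MICs were determined by agar dilution following National Committee for Clinical Laboratory Standards recommendations. Values are in µg/mL.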

Staphylococcus aureus [2] = experiment: Minimum inhibitory concentration against Staphylococcus aureus A 5278 MLSB-c; summary of the method: as §1
[3] = Minimum inhibitory concentration against Streptococcus pyogenes 930MLSB; summary of the method: as §1
Staphylococcus aureus [4] = experiment: Minimum inhibitory concentration against Staphylococcus aureus ATCC 6538PEry-S; settings: ATCC 6538P; summary of the method: as §1
[5] = Minimum inhibitory concentration against Streptococcus pyogenes EES 61 Ery-S; summary of the method: as §1
[6] = Minimum inhibitory concentration against Haemophilus influenzae DILL Amp-R; summary of the method: as §1
[7] = Minimum inhibitory concentration against Streptococcus pyogenes PIU2548 efflux; summary of the method: as §1
Streptococcus pneumoniae [8] = experiment: Minimum inhibitory concentration against Streptococcus pneumoniae ATCC 6303 Ery-S; summary of the method: as §1
Staphylococcus aureus [9] = experiment: Minimum inhibitory concentration against Staphylococcus aureus A 5177 MLSB-i; summary of the method: as §1
[10] = Minimum inhibitory concentration against Streptococcus pneumoniae 5737 MLSB; summary of the method: as §1

CC[C@H]1OC(=O)[C@H](C)C(=O)[C@H](C)[C@@H](O[C@@H]2O[C@H](C)C[C@H](N(C)C)[C@H]2O)[C@](C)(OC/C=C/c2ccc(Cl)cc2)C[C@@H](C)C(=O)[C@H](C)[C@@H](O)[C@]1(C)O
MIC (Streptococcus pneumoniae [1]): 2 µg/mL (≈ 2.76 µM) | MIC (Staphylococcus aureus [2]): > 100 µg/mL | MIC [3]: 32 µg/mL (≈ 44.2 µM) | MIC (Staphylococcus aureus [4]): 1.56 µg/mL (≈ 2.15 µM) | MIC [5]: 0.5 µg/mL (≈ 0.69 µM) | MIC [6]: 64 µg/mL (≈ 88.4 µM) | MIC [7]: 2 µg/mL (≈ 2.76 µM) | MIC (Streptococcus pneumoniae [8]): 1 µg/mL (≈ 1.38 µM) | MIC (Staphylococcus aureus [9]): 1.56 µg/mL (≈ 2.15 µM) | MIC [10]: 32 µg/mL (≈ 44.2 µM)

CC[C@H]1OC(=O)[C@H](C)C(=O)[C@H](C)[C@@H](O[C@@H]2O[C@H](C)C[C@H](N(C)C)[C@H]2O)[C@](C)(OC/C=C/c2cccc3cnccc23)C[C@@H](C)C(=O)[C@H](C)[C@H]2NC(=O)O[C@@]21C
MIC (Streptococcus pneumoniae [1]): 0.25 µg/mL (≈ 0.326 µM) | MIC (Staphylococcus aureus [2]): > 100 µg/mL | MIC [3]: 32 µg/mL (≈ 41.8 µM) | MIC (Staphylococcus aureus [4]): 0.1 µg/mL (≈ 0.131 µM) | MIC [5]: 0.008 µg/mL (≈ 0.0104 µM) | MIC [6]: 4 µg/mL (≈ 5.22 µM) | MIC [7]: 0.25 µg/mL (≈ 0.326 µM) | MIC (Streptococcus pneumoniae [8]): 0.008 µg/mL (≈ 0.0104 µM) | MIC (Staphylococcus aureus [9]): 0.1 µg/mL (≈ 0.131 µM) | MIC [10]: 8 µg/mL (≈ 10.4 µM)

CC[C@H]1OC(=O)[C@H](C)C(=O)[C@H](C)[C@@H](O[C@@H]2O[C@H](C)C[C@H](N(C)C)[C@H]2O)[C@](C)(OC/C=C/c2ccnc3ccccc23)C[C@@H](C)C(=O)[C@H](C)[C@H]2NC(=O)O[C@@]21C
MIC (Streptococcus pneumoniae [1]): 1 µg/mL (≈ 1.31 µM) | MIC (Staphylococcus aureus [2]): > 100 µg/mL | MIC [3]: 64 µg/mL (≈ 83.6 µM) | MIC (Staphylococcus aureus [4]): 0.2 µg/mL (≈ 0.261 µM) | MIC [5]: 0.03 µg/mL (≈ 0.0392 µM) | MIC [6]: 4 µg/mL (≈ 5.22 µM) | MIC [7]: 2 µg/mL (≈ 2.61 µM) | MIC (Streptococcus pneumoniae [8]): 0.03 µg/mL (≈ 0.0392 µM) | MIC (Staphylococcus aureus [9]): 0.2 µg/mL (≈ 0.261 µM) | MIC [10]: 128 µg/mL (≈ 167 µM)

CC[C@H]1OC(=O)[C@H](C)C(=O)[C@H](C)[C@@H](O[C@@H]2O[C@H](C)C[C@H](N(C)C)[C@H]2O)[C@](C)(OCCNCc2ccncc2)C[C@@H](C)C(=O)[C@H](C)[C@@H](O)[C@]1(C)O
MIC (Streptococcus pneumoniae [1]): 2 µg/mL (≈ 2.83 µM) | MIC (Staphylococcus aureus [2]): > 100 µg/mL | MIC [3]: > 100 µg/mL | MIC (Staphylococcus aureus [4]): 6.2 µg/mL (≈ 8.76 µM) | MIC [5]: 0.39 µg/mL (≈ 0.551 µM) | MIC [6]: 32 µg/mL (≈ 45.2 µM) | MIC [7]: 1.56 µg/mL (≈ 2.2 µM) | MIC (Streptococcus pneumoniae [8]): 0.25 µg/mL (≈ 0.353 µM) | MIC (Staphylococcus aureus [9]): 3.1 µg/mL (≈ 4.38 µM) | MIC [10]: > 128 µg/mL

CC[C@H]1OC(=O)[C@H](C)C(=O)[C@H](C)[C@@H](O[C@@H]2O[C@H](C)C[C@H](N(C)C)[C@H]2O)[C@](C)(OC/C=C/c2cnc3ccccc3c2)C[C@@H](C)C(=O)[C@H](C)[C@H]2N(N)C(=O)O[C@]12C
MIC (Streptococcus pneumoniae [1]): 0.25 µg/mL (≈ 0.32 µM) | MIC (Staphylococcus aureus [2]): > 100 µg/mL | MIC [3]: 64 µg/mL (≈ 82 µM) | MIC (Staphylococcus aureus [4]): 0.1 µg/mL (≈ 0.128 µM) | MIC [5]: 0.015 µg/mL (≈ 0.0192 µM) | MIC [6]: 2 µg/mL (≈ 2.56 µM) | MIC [7]: 0.5 µg/mL (≈ 0.64 µM) | MIC (Streptococcus pneumoniae [8]): 0.015 µg/mL (≈ 0.0192 µM) | MIC (Staphylococcus aureus [9]): 0.1 µg/mL (≈ 0.128 µM) | MIC [10]: 64 µg/mL (≈ 82 µM)

CC[C@H]1OC(=O)[C@H](C)C(=O)[C@H](C)[C@@H](O[C@@H]2O[C@H](C)C[C@H](N(C)C)[C@H]2O)[C@](C)(OCCNCc2cnc3ccccc3c2)C[C@@H](C)C(=O)[C@H](C)[C@H]2NC(=O)O[C@@]21C
MIC (Streptococcus pneumoniae [1]): 2 µg/mL (≈ 2.55 µM) | MIC (Staphylococcus aureus [2]): > 100 µg/mL | MIC [3]: 16 µg/mL (≈ 20.4 µM) | MIC (Staphylococcus aureus [4]): 0.1 µg/mL (≈ 0.128 µM) | MIC [5]: 0.03 µg/mL (≈ 0.0383 µM) | MIC [6]: 2 µg/mL (≈ 2.55 µM) | MIC [7]: 2 µg/mL (≈ 2.55 µM) | MIC (Streptococcus pneumoniae [8]): 0.03 µg/mL (≈ 0.0383 µM) | MIC (Staphylococcus aureus [9]): 0.1 µg/mL (≈ 0.128 µM) | MIC [10]: 4 µg/mL (≈ 5.11 µM)

CC[C@H]1OC(=O)[C@H](C)[C@@H](O[C@H]2C[C@@](C)(OC)[C@@H](O)[C@H](C)O2)[C@H](C)[C@@H](O[C@@H]2O[C@H](C)C[C@H](N(C)C)[C@H]2O)[C@](C)(OC/C=C/c2cnc3ccccc3c2)C[C@@H](C)C(=O)[C@H](C)[C@@H](O)[C@]1(C)O
MIC (Streptococcus pneumoniae [1]): 4 µg/mL (≈ 4.44 µM) | MIC (Staphylococcus aureus [2]): > 100 µg/mL | MIC [3]: 64 µg/mL (≈ 71 µM) | MIC (Staphylococcus aureus [4]): 0.2 µg/mL (≈ 0.222 µM) | MIC [5]: 0.06 µg/mL (≈ 0.0666 µM) | MIC [6]: 8 µg/mL (≈ 8.88 µM) | MIC [7]: 4 µg/mL (≈ 4.44 µM) | MIC (Streptococcus pneumoniae [8]): 0.06 µg/mL (≈ 0.0666 µM) | MIC (Staphylococcus aureus [9]): 3.1 µg/mL (≈ 3.44 µM) | MIC [10]: 128 µg/mL (≈ 142 µM)
